Assay results as given in ChEMBL document CHEMBL1135761, “Discovery of further pyrrolidine trans-lactams as inhibitors of human neutrophil elastase (HNE) with potential as development candidates and the crystal structure of HNE complexed with an inhibitor (GW475151)” (J Med Chem, 2002).

Experiments:
[1] = Pharmacokinetic parameter Varea in dog was reported in Cassette dosage; assay type: ADME, organism-based, Canis lupus familiaris; conditions: in vivo, read-out: Varea
Outline: (§1)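 Dog cassette: the set of compounds was given intravenously into the femoral vein to a beagle dog at 0.2 mg/kg body weight per compound. Jugular blood was sampled from 5 min to 24 h postdose. Plasma was prepared by solid phase extraction, then analysed by HPLC with single ion monitoring MS using 0.1% formic acid in water:methanol (70:30).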

[2] = Pharmacokinetic parameter clearance in dog was reported in Discrete dosage; assay type: ADME, organism-based, Canis lupus familiaris; conditions: plasma, read-out: Clp
[3] = Half life time in dog was reported in cassette dosage; assay type: ADME, organism-based, Canis lupus familiaris; conditions: in vivo; outline: as §1
[4] = Pharmacokinetic parameter Varea in dog was reported in Discrete dosage; assay type: ADME, organism-based, Canis lupus familiaris; conditions: in vivo, read-out: Varea
[5] = Pharmacokinetic parameter clearance in dog was reported in Cassette dosage; assay type: ADME, organism-based, Canis lupus familiaris; conditions: plasma, read-out: Clp; outline: as §1
[6] = Half life time in dog was reported in Discrete dosage; assay type: ADME, organism-based, Canis lupus familiaris; conditions: in vivo
[7] = half life was reported in dog after oral administration; assay type: ADME, organism-based, Canis lupus familiaris; conditions: in vivo
[8] = Pharmacokinetic parameter Cmax was reported after in rat oral administration; assay type: ADME, organism-based; set-up: route oral; conditions: in vivo
Outline: (§2)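 Rats were dosed with the hydrochloride salt at 2 mg/kg intravenously and orally. Plasma pharmacokinetic parameters were derived from each route, and F was taken from the oral versus intravenous exposure. Some rat data were normalized from a 2.4 to a 2 mg/kg dose.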

[9] = target: Chymotrypsinogen A (Bos taurus, UniProt P00766); assay: The compound was evaluated for its inhibitory activity against Chymotrypsinogen using selectivity assay
Outline: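 Selectivity counter-screen against chymotrypsin, run essentially per an earlier published protocol; inhibitor preincubated with enzyme for 15 min before activity read-out.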

[10] = system: Canis familiaris; assay: pharmacokinetic parameter area under the curve (AUC) was reported in dog after intravenous administration; assay type: ADME, organism-based, Canis lupus familiaris; conditions: in vivo
[11] = target: T1, Cathepsin G (Homo sapiens, UniProt P08311); assay: The compound was evaluated for its inhibitory activity against cathepsin G using selectivity assay
T1 sequence (P08311 whole entry): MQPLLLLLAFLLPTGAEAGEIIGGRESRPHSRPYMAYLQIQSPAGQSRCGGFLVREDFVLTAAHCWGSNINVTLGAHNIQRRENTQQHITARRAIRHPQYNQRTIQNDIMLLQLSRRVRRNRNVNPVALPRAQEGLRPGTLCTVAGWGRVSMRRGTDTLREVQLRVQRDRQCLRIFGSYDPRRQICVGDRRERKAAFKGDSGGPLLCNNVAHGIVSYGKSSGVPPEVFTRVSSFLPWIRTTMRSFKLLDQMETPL

[12] = pharmacokinetic parameter volume of distribution (Vd) was reported in dog after intravenous administration; assay type: ADME, organism-based, Canis lupus familiaris; conditions: in vivo, read-out: Vd area
[13] = half life was reported in rat after intravenous administration; assay type: ADME, organism-based; conditions: in vivo; outline: as §2
[14] = system: Rattus norvegicus; assay: pharmacokinetic parameter area under the curve (AUC) was reported in rat after intravenous administration; assay type: ADME, organism-based; conditions: in vivo; outline: as §2
[15] = Pharmacokinetic parameter Tmax was reported in rat after intravenous administration; assay type: ADME, organism-based; conditions: in vivo; outline: as §2
[16] = target: T2, Neutrophil elastase (Homo sapiens) (UniProt P08246); conditions: Canis lupus familiaris; 2 mg/kg
T2 sequence (whole entry): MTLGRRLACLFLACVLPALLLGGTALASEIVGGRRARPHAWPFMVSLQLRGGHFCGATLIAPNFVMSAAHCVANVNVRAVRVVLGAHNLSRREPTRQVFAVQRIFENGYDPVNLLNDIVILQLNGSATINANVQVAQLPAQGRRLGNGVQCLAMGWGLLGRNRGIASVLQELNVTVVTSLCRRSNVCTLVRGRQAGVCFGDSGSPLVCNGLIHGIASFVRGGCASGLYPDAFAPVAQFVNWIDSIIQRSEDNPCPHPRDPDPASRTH

[17] = pharmacokinetic parameter volume of distribution (Vd) was reported in rat after intravenous administration; assay type: ADME, organism-based; conditions: in vivo, read-out: Vd area; outline: as §2
[18] = Pharmacokinetic parameter Cmax was reported after in dog oral administration; assay type: ADME, organism-based, Canis lupus familiaris; set-up: route oral; conditions: in vivo
[19] = target: T2, Neutrophil elastase (Homo sapiens); conditions: Canis lupus familiaris; Blood; 2 mg/kg
[20] = half life was reported in dog after intravenous administration; assay type: ADME, organism-based, Canis lupus familiaris; conditions: in vivo
[21] = Pharmacokinetic parameter Tmax was reported in rat after oral administration; assay type: ADME, organism-based; conditions: in vivo; outline: as §2
[22] = Oral bioavailability in dog; assay type: ADME, organism-based, Canis lupus familiaris; conditions: in vivo
[23] = half life was reported in rat after oral administration; assay type: ADME, organism-based; conditions: in vivo; outline: as §2
[24] = target: T2, Neutrophil elastase (Homo sapiens)
[25] = system: Rattus norvegicus; assay: pharmacokinetic parameter area under the curve (AUC) was reported in rat after oral administration; assay type: ADME, organism-based; conditions: in vivo; outline: as §2
[26] = Oral bioavailability in rat; assay type: ADME, organism-based; conditions: in vivo; outline: as §2
[27] = system: Canis familiaris; assay: pharmacokinetic parameter area under the curve (AUC) was reported in dog after oral administration; assay type: ADME, organism-based, Canis lupus familiaris; conditions: in vivo
[28] = target: Serine protease 1 (Homo sapiens, UniProt P07477); assay: The compound was evaluated for its inhibitory activity against trypsin using selectivity assay
Sequence of Serine protease 1 (P07477 whole entry): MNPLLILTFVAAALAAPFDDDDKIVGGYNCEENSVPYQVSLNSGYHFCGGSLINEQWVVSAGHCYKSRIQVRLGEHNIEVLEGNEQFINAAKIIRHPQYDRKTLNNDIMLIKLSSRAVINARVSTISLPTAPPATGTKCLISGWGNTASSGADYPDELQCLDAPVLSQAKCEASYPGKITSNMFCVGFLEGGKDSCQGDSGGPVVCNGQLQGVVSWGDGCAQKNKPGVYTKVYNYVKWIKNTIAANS

[29] = Pharmacokinetic parameter Tmax was reported in dog after oral administration; assay type: ADME, organism-based, Canis lupus familiaris; conditions: in vivo
[30] = Pharmacokinetic parameter Tmax was reported in dog after intravenous administration; assay type: ADME, organism-based, Canis lupus familiaris; conditions: in vivo
[31] = target: T2, Neutrophil elastase (Homo sapiens); conditions: Canis lupus familiaris; Blood; 2 mg/kg; remark: listed apart in the source

Vd [1] [L/kg]	clearance [2] [mL/min/kg]	half-life [3] [min]	Vd [4] [L/kg]	clearance [5] [mL/min/kg]	half-life [6] [min]	half-life [7] [min]	Cmax [8] [ng/mL]	AUC [10] [ng·h/mL]	IC50 [11] [µM]	Vd [12] [L/kg]	half-life [13] [min]	AUC [14] [ng·h/mL]	Tmax [15] [min]	inhibition [16] [%]	Vd [17] [L/kg]	Cmax [18] [ng/mL]	half-life [20] [min]	Tmax [21] [min]	bioavailability [22] [%]	further results	Structure (SMILES)
7.6	197	42	3.5	134	12	–	–	–	–	–	–	–	–	–	–	–	–	–	–	–	CCCN(C)Cc1ccc(C(=O)N2CCC3C2C(C(C)C)C(=O)N3S(C)(=O)=O)cc1 (stereo unspecified)
4.3	94	30	3.8	97	30	–	–	–	–	–	–	–	–	–	–	–	–	–	–	–	CC(C)C1C(=O)N(S(C)(=O)=O)C2CCN(C(=O)c3ccc(CNC4CC4)cc3)C12 (stereo unspecified)
3.3	19	120	2.7	20	108	–	–	–	–	–	–	–	–	–	–	–	–	–	–	–	CC(C)C1C(=O)N(S(C)(=O)=O)C2CCN(C(=O)/C=C/CN3CCCCC3)C12 (stereo unspecified)
–	–	–	–	–	–	24	135	220	> 100	1.9	18	148	1.8	92	5	205	24	15	120	IC50 [9]: 0.54 µM; inhibition [19]: 99%; half-life [23]: 24 min; k on [24]: 252000 M⁻¹ s⁻¹; AUC [25]: 64 ng·h/mL; bioavailability [26]: 43%; AUC [27]: 147 ng·h/mL; IC50 [28]: > 100 µM; Tmax [29]: 15 min	CC(C)[C@@H]1C(=O)N(S(C)(=O)=O)[C@@H]2CCN(C(=O)c3cnc(CNC4CC4)cn3)[C@H]21.Cl
–	–	–	–	–	–	84	147	286	> 100	3.4	24	392	1.8	100	2.6	138	60	15	100	IC50 [9]: 3 µM; inhibition [19]: 100%; Tmax [30]: 1.8 min; half-life [23]: 78 min; k on [24]: 30500 M⁻¹ s⁻¹; AUC [25]: 93 ng·h/mL; bioavailability [26]: 24%; AUC [27]: 308 ng·h/mL; IC50 [28]: > 100 µM; Tmax [29]: 30 min	CC(C)[C@@H]1C(=O)N(S(C)(=O)=O)[C@@H]2CCN(C(=O)c3coc(CN4CCCC4)n3)[C@H]21.Cl
6.6	220	30	3.8	161	12	–	–	–	–	–	–	–	–	–	–	–	–	–	–	–	CC(C)[C@@H]1C(=O)N(S(C)(=O)=O)[C@@H]2CCN(C(=O)c3ccc(CCN4CCCCC4)cc3)[C@H]21
4.8	–	60	–	53	–	–	–	–	–	–	–	–	–	–	–	–	–	–	–	–	CC(C)C1C(=O)N(S(C)(=O)=O)C2CCN(C(=O)c3csc(CN4CCCC4)n3)C12 (stereo unspecified)
2.5	40	60	2.9	28	54	–	–	–	–	–	–	–	–	–	–	–	–	–	–	–	CC(C)[C@@H]1C(=O)N(S(C)(=O)=O)[C@@H]2CCN(C(=O)/C=C/CNC3CC3)[C@H]21
4.4	–	18	–	176	–	–	–	–	–	–	–	–	–	–	–	–	–	–	–	–	CC(C)[C@@H]1C(=O)N(S(C)(=O)=O)[C@@H]2CCN(C(=O)c3ccc(CN(C)C(C)C)c(Br)c3)[C@H]21
–	–	–	–	–	–	96	232	405	> 100	3.5	66	424	3	97	7.5	152	90	30	100	half-life [23]: 48 min; inhibition [31]: 100%; k on [24]: 6630 M⁻¹ s⁻¹; AUC [25]: 263 ng·h/mL; bioavailability [26]: 60%; AUC [27]: 430 ng·h/mL; IC50 [28]: > 100 µM; Tmax [29]: 42 min	CC(C)[C@@H]1C(=O)N(S(C)(=O)=O)[C@@H]2CCN(C(=O)/C=C/CN3CCCCC3)[C@H]21.Cl
–	–	–	–	–	–	126	142	488	> 100	3.5	48	482	1.8	92	4.9	130	108	45	90	IC50 [9]: 31 µM; inhibition [19]: 99%; half-life [23]: 72 min; k on [24]: 6310 M⁻¹ s⁻¹; AUC [25]: 217 ng·h/mL; bioavailability [26]: 45%; AUC [27]: 417 ng·h/mL; IC50 [28]: > 100 µM; Tmax [29]: 54 min	CC(C)[C@@H]1C(=O)N(S(C)(=O)=O)[C@@H]2CCN(C(=O)C3CN(CC(C)(C)C)C3)[C@H]21.Cl
2.9	–	42	–	46	–	–	–	–	–	–	–	–	–	–	–	–	–	–	–	–	CC(C)C1C(=O)N(S(C)(=O)=O)C2CCN(C(=O)c3ccc(CNC4CC4)nc3)C12 (stereo unspecified)
